The RNAGym collection of RNA variant scans (doi:10.1038/s41586-018-0170-7)

B1: tRNA (parent)
chain: GUUCCGUUGGCGUAAUGGUAACGCGUCUCCCUCCUAAGGAGAAGACUGCGGGUUCGAGUCCCGUACGGAACG

Variants of: B1
Assay: yeast fitness, log relative to wild type (ln ratio); higher = fitter; tRNA-Arg(CCU), competitive growth, 37 C, 1 M NaCl
Method in brief: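 For each genotype, fitness is defined as the natural log of its generation number over the wild type's. The tRNA-Arg(CCU) variant library was on a HIS3 centromeric plasmid in BY4742 with the chromosomal gene removed, and pools were first grown 4 generations in SC-HIS at 30 °C and then ~6.5 generations (~26.5 h) in SC-HIS 1M NaCl at 37 °C. Generations were calculated from OD-scaled log2 output/input frequency, weighted by inverse variance across replicates, using counts from 125 bp paired-end Illumina sequencing.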

Question: For AGUCCUUUGGCGUAAUGGUAACGCGUCUCCCUCCUAAGGAGAAGAUUGCGGGUUCGAGUCCCGUACGGGGCG [G1A U2G G6U C46U A69G A70G], which “yeast fitness (ln)” value is on record?
Answer: -0.247

Question: With AGUCCUUUGGCGUAAUGGUAACGCGUCUCCCUCCUAAGGAGAAGAUUGCGGGUUCGAGUCCCGUACGGGUCG [G1A U2G G6U C46U A69G A70U] as the variant, how does the “yeast fitness (ln)” value read?
Answer: -0.211

Question: Which “yeast fitness (ln)” value does the source give for AGUCCUUUGGCGUAAUGGUAACGCGUCUCCCUCCUAAGGAGAAGAUUGCGGGUUCGAGUCCCGUAAGGAGUG [G1A U2G G6U C46U C66A A70G C71U] here?
Answer: -0.511

Question: Which “yeast fitness (ln)” value does the source give for AGUCCUUUGGCGUAAUGGUAACGCGUCUCCCUCCUAAGGAGAAGAUUGCGGGUUCGAGUCCCGUAUGGAGCG [G1A U2G G6U C46U C66U A70G] here?
Answer: -0.238

Question: Which “yeast fitness (ln)” value does the source give for AGUCCUUUGGCGUAAUGGUAACGCGUCUCCCUCCUAAGGAGAAGAUUGCGGGUUCGAGUCCCGUAUGGGAUG [G1A U2G G6U C46U C66U A69G C71U] here?
Answer: -0.466

Question: With AGUCCUUUGGCGUAAUGGUAACGCGUUUCCCUCCUAAGGAGAAGAUUGCGGGUUCGAGUCCCGUACGGGGUG [G1A U2G G6U C27U C46U A69G A70G C71U] as the variant, how does the “yeast fitness (ln)” value read?
Answer: -0.35

Question: With AGUCCUUUGGCGUAAUGGUAACGCGUUUCCCUCCUAAGGAGAAGACUGCGGGUUCGAGUCCCGUAUGGAAUG [G1A U2G G6U C27U C66U C71U] as the variant, how does the “yeast fitness (ln)” value read?
Answer: -0.522

Question: Which “yeast fitness (ln)” value does the source give for AGUCCUUUGGCGUAAUGGUAACGCGUCUCCCUCCUAAGGAGAAGAUUGCGGGUUCGAGUCCCGUACGGAACG [G1A U2G G6U C46U] here?
Answer: -0.0886

Question: With AGUCCUUUGGCGUAAUGGUAACGCGUUUCCCUCCUAAGGAGAAGACUGCGGGUUCGAGUCCCGUAUGGAGUG [G1A U2G G6U C27U C66U A70G C71U] as the variant, how does the “yeast fitness (ln)” value read?
Answer: -0.325

Question: Which “yeast fitness (ln)” value does the source give for AGUCCUUUGGCGUAAUGGUAACGCGUCUCCCUCCUAAGGAGAAGAUUGCGGGUUCGAGUCCCGUAUGGGUUG [G1A U2G G6U C46U C66U A69G A70U C71U] here?
Answer: -0.441

Question: For AGUCCUUUGGCGUAAUGGUAACGCGUCUCCCUCCUAAGGAGAAGAUUGCGGGUUCGAGUCCCGUACGGGUUG [G1A U2G G6U C46U A69G A70U C71U], which “yeast fitness (ln)” value is on record?
Answer: -0.279

Question: With AGUCCUUUGGCGUAAUGGUAACGCGUUUCCCUCCUAAGGAGAAGACUGCGGGUUCGAGUCCCGUAAGGAAUG [G1A U2G G6U C27U C66A C71U] as the variant, how does the “yeast fitness (ln)” value read?
Answer: -0.273

Question: For AGUCCUUUGGCGUAAUGGUAACGCGUCUCCCUCCUAAGGAGAAGAUUGCGGGUUCGAGUCCCGUAAGGGGUG [G1A U2G G6U C46U C66A A69G A70G C71U], which “yeast fitness (ln)” value is on record?
Answer: -0.416

Question: For AGUCCUUUGGCGUAAUGGUAACGCGUCUCCCUCCUAAGGAGAAGAUUGCGGGUUCGAGUCCCGUAAGGAACG [G1A U2G G6U C46U C66A], which “yeast fitness (ln)” value is on record?
Answer: -0.122

Question: For AGUCCUUUGGCGUAAUGGUAACGCGUCUCCCUCCUAAGGAGAAGAUUGCGGGUUCGAGUCCCGUAUGGAACG [G1A U2G G6U C46U C66U], which “yeast fitness (ln)” value is on record?
Answer: -0.14

Question: Which “yeast fitness (ln)” value does the source give for AGUCCUUUGGCGUAAUGGUAACGCGUCUCCCUCCUAAGGAGAAGAUUGCGGGUUCGAGUCCCGUACGGAGCG [G1A U2G G6U C46U A70G] here?
Answer: -0.282

Question: Which “yeast fitness (ln)” value does the source give for AGUCCUUUGGCGUAAUGGUAACGCGUCUCCCUCCUAAGGAGAAGAUUGCGGGUUCGAGUCCCGUACGGAUCG [G1A U2G G6U C46U A70U] here?
Answer: -0.246

Question: Which “yeast fitness (ln)” value does the source give for AGUCCUUUGGCGUAAUGGUAACGCGUUUCCCUCCUAAGGAGAAGAUUGCGGGUUCGAGUCCCGUACGGGUUG [G1A U2G G6U C27U C46U A69G A70U C71U] here?
Answer: -0.43

Question: With AGUCCUUUGGCGUAAUGGUAACGCGUUUCCCUCCUAAGGAGAAGAUUGCGGGUUCGAGUCCCGUACGGAGCG [G1A U2G G6U C27U C46U A70G] as the variant, how does the “yeast fitness (ln)” value read?
Answer: -0.274

Question: Which “yeast fitness (ln)” value does the source give for AGUCCUUUGGCGUAAUGGUAACGCGUUUCCCUCCUAAGGAGAAGAUUGCGGGUUCGAGUCCCGUACGGAUCG [G1A U2G G6U C27U C46U A70U] here?
Answer: -0.217

Question: With AGUCCUUUGGCGUAAUGGUAACGCGUUUCCCUCCUAAGGAGAAGACUGCGGGUUCGAGUCCCGUAAGGGGUG [G1A U2G G6U C27U C66A A69G A70G C71U] as the variant, how does the “yeast fitness (ln)” value read?
Answer: -0.408

Question: With AGUCCUUUGGCGUAAUGGUAACGCGUUUCCCUCCUAAGGAGAAGACUGCGGGUUCGAGUCCCGUAUGGGGUG [G1A U2G G6U C27U C66U A69G A70G C71U] as the variant, how does the “yeast fitness (ln)” value read?
Answer: -0.446

Question: With AGUCCUUUGGCGUAAUGGUAACGCGUCUCCCUCCUAAGGAGAAGAUUGCGGGUUCGAGUCCCGUAAGGGUUG [G1A U2G G6U C46U C66A A69G A70U C71U] as the variant, how does the “yeast fitness (ln)” value read?
Answer: -0.227

Question: For AGUCCUUUGGCGUAAUGGUAACGCGUCUCCCUCCUAAGGAGAAGAUUGCGGGUUCGAGUCCCGUAAGGAUUG [G1A U2G G6U C46U C66A A70U C71U], which “yeast fitness (ln)” value is on record?
Answer: 0.00484

Question: For AGUCCUUUGGCGUAAUGGUAACGCGUUUCCCUCCUAAGGAGAAGACUGCGGGUUCGAGUCCCGUAAGGAGUG [G1A U2G G6U C27U C66A A70G C71U], which “yeast fitness (ln)” value is on record?
Answer: -0.287

Question: Which “yeast fitness (ln)” value does the source give for AGUCCUUUGGCGUAAUGGUAACGCGUUUCCCUCCUAAGGAGAAGACUGCGGGUUCGAGUCCCGUACGGAAUG [G1A U2G G6U C27U C71U] here?
Answer: -0.358

Question: With AGUCCUUUGGCGUAAUGGUAACGCGUUUCCCUCCUAAGGAGAAGACUGCGGGUUCGAGUCCCGUAUGGAUUG [G1A U2G G6U C27U C66U A70U C71U] as the variant, how does the “yeast fitness (ln)” value read?
Answer: -0.434

Question: With AGUCCUUUGGCGUAAUGGUAACGCGUUUCCCUCCUAAGGAGAAGAUUGCGGGUUCGAGUCCCGUAAGGAUCG [G1A U2G G6U C27U C46U C66A A70U] as the variant, how does the “yeast fitness (ln)” value read?
Answer: -0.322

Question: Which “yeast fitness (ln)” value does the source give for AGUCCUUUGGCGUAAUGGUAACGCGUUUCCCUCCUAAGGAGAAGAUUGCGGGUUCGAGUCCCGUAAGGAGCG [G1A U2G G6U C27U C46U C66A A70G] here?
Answer: -0.148

Question: For AGUCCUUUGGCGUAAUGGUAACGCGUUUCCCUCCUAAGGAGAAGAUUGCGGGUUCGAGUCCCGUAUGGAUCG [G1A U2G G6U C27U C46U C66U A70U], which “yeast fitness (ln)” value is on record?
Answer: -0.236

Question: For AGUCCUUUGGCGUAAUGGUAACGCGUUUCCCUCCUAAGGAGAAGAUUGCGGGUUCGAGUCCCGUAUGGAGCG [G1A U2G G6U C27U C46U C66U A70G], which “yeast fitness (ln)” value is on record?
Answer: -0.437

Question: For AGUCCUUUGGCGUAAUGGUAACGCGUCUCCCUCCUAAGGAGAAGAUUGCGGGUUCGAGUCCCGUACGGGAUG [G1A U2G G6U C46U A69G C71U], which “yeast fitness (ln)” value is on record?
Answer: -0.3

Question: Which “yeast fitness (ln)” value does the source give for AGUCCUUUGGCGUAAUGGUAACGCGUCUCCCUCCUAAGGAGAAGAUUGCGGGUUCGAGUCCCGUACGGAGUG [G1A U2G G6U C46U A70G C71U] here?
Answer: -0.257

Question: Which “yeast fitness (ln)” value does the source give for AGUCCUUUGGCGUAAUGGUAACGCGUUUCCCUCCUAAGGAGAAGAUUGCGGGUUCGAGUCCCGUAUGGAGUG [G1A U2G G6U C27U C46U C66U A70G C71U] here?
Answer: -0.307

Question: For AGUCCUUUGGCGUAAUGGUAACGCGUUUCCCUCCUAAGGAGAAGACUGCGGGUUCGAGUCCCGUAAGGGUUG [G1A U2G G6U C27U C66A A69G A70U C71U], which “yeast fitness (ln)” value is on record?
Answer: -0.404

Question: With AGUCCUUUGGCGUAAUGGUAACGCGUUUCCCUCCUAAGGAGAAGAUUGCGGGUUCGAGUCCCGUACGGAGUG [G1A U2G G6U C27U C46U A70G C71U] as the variant, how does the “yeast fitness (ln)” value read?
Answer: -0.368

Question: With AGUCCUUUGGCGUAAUGGUAACGCGUUUCCCUCCUAAGGAGAAGACUGCGGGUUCGAGUCCCGUAAGGAGCG [G1A U2G G6U C27U C66A A70G] as the variant, how does the “yeast fitness (ln)” value read?
Answer: -0.268

Question: Which “yeast fitness (ln)” value does the source give for AGUCCUUUGGCGUAAUGGUAACGCGUUUCCCUCCUAAGGAGAAGACUGCGGGUUCGAGUCCCGUAAGGAUCG [G1A U2G G6U C27U C66A A70U] here?
Answer: -0.27
